# Experimental data taken from ChEMBL document CHEMBL1141591, “Lipophilic modifications to dinucleoside polyphosphates and nucleotides that confer antagonist properties at the platelet P2Y12 receptor” (J Med Chem, 2008).
# pEC50: −log10 of the molar value. Active and inactive are the calls of the source. No cut-off for these calls is given here.
# Legend:
# [1] = biological target: P2Y purinoceptor 1 (Homo sapiens, UniProt P47900); assay: Agonist activity at human recombinant P2Y1 receptor expressed in human 1321 cells at 100 uM by calcium mobilization assay; type: functional, cell-based
# P2Y purinoceptor 1, sequence (P47900 whole entry): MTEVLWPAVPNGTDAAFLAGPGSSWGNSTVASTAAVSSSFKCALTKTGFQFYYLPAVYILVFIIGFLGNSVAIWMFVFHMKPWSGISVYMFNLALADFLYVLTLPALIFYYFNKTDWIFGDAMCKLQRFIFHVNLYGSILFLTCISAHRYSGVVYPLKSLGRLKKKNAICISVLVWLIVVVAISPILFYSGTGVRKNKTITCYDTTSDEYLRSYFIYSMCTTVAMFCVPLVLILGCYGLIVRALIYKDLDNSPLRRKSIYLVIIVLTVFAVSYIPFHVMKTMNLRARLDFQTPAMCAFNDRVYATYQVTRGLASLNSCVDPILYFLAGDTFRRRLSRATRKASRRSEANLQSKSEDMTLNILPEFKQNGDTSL
# In short: (§1)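 1321N1 human astrocytoma cells expressing the recombinant receptor were loaded with Fluo-3 AM (2.5 µM final) for 60 min at 25 °C. Assay buffer: KCl 10, NaCl 118, CaCl2 2.5, MgCl2 1, HEPES 20, glucose 10 mM, pH 7.4. Cells were washed and then stimulated with compound. Intracellular calcium was read as the change in fluorescence (FLIPR). Values are EC50 in µM. SR means 5–20% of maximal response at the top concentration, usually 100 µM. NR means no response.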
# [2] = biological target: T1, P2Y purinoceptor 2 (Homo sapiens, UniProt P41231); assay: Agonist activity at P2Y2 receptor expressed in human 1321 cells at 100 uM by calcium mobilization assay; type: functional, cell-based; in short: as §1
# T1 sequence (P41231 whole entry): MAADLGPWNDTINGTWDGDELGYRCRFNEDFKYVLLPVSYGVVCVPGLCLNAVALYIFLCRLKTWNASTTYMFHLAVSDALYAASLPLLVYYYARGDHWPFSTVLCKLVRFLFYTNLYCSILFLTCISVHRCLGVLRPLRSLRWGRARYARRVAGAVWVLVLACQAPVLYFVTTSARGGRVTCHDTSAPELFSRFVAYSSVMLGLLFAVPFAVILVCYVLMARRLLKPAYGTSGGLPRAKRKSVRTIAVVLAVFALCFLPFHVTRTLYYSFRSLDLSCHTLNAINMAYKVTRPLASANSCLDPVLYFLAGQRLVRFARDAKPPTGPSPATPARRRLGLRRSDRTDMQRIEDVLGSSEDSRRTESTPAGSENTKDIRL
# [3] = biological target: P2Y purinoceptor 6 (Homo sapiens, UniProt Q15077); assay: Agonist activity at P2Y6 receptor expressed in human 1321 cells at 100 uM by calcium mobilization assay; type: functional, cell-based; in short: as §1
# P2Y purinoceptor 6, sequence (Q15077 whole entry): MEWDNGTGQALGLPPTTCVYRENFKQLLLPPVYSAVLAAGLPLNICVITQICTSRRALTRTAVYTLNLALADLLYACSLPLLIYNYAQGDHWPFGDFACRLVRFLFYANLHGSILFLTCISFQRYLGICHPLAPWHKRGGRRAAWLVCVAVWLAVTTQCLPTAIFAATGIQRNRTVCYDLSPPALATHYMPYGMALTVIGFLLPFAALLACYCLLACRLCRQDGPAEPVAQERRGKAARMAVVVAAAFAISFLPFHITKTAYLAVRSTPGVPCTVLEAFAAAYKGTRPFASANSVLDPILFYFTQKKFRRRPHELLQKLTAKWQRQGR
# [4] = biological target: P2Y purinoceptor 12 (Homo sapiens) (UniProt Q9H244); assay: Antagonist activity at P2Y12 receptor assessed as inhibition of ADP-induced human platelet aggregation by washed platelet assay at 100 uM; type: functional
# P2Y purinoceptor 12 (Homo sapiens), sequence (Q9H244 whole entry): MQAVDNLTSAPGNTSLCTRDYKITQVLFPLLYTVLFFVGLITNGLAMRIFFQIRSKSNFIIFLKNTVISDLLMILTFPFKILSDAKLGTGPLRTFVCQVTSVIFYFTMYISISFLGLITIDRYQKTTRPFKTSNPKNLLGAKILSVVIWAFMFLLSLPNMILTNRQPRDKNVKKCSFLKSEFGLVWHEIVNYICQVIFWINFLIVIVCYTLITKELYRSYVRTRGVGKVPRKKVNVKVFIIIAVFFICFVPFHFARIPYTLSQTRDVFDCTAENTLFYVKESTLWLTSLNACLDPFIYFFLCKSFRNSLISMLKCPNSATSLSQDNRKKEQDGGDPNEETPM
# In short: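 Blood from healthy volunteers was anticoagulated with ACD and spun at 180g for 15 min to give PRP. Platelets were washed three times in HEPES-buffered saline, pH 7.4, with 0.2% BSA and 5 µM PGI2, then resuspended with 0.25 U/mL apyrase. The suspension held 1 mg/mL fibrinogen at 37 °C, stirred at 1000 rpm. Compound (usually 1 nM–100 µM) was added for 2 min, then ADP at EC90 (usually 1–10 µM). Optical aggregation was recorded for 8 min. IC50 came from a four-parameter logistic fit.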
# [5] = biological target: T1, P2Y purinoceptor 2; assay: Agonist activity at P2Y2 receptor expressed in human 1321 cells by calcium mobilization assay; type: functional, cell-based
SMILES,Activity [1],Activity [2],Activity [3],inhibition [4],pEC50 [5],Activity [4]
O=c1ccn([C@@H]2O[C@H](COP(=O)(O)OP(=O)(O)OP(=O)(O)OP(=O)(O)OC[C@@H]3O[C@H](n4ccc(=O)[nH]c4=O)[C@H]4OC(/C=C/c5ccccc5)O[C@H]43)[C@H]3OC(/C=C/c4ccccc4)O[C@H]32)c(=O)[nH]1 (stereo in doubt; 25),inactive,inactive,> 5%,–,–,–
CNc1ccccc1C(=O)O[C@H]1[C@@H](O)[C@H](COP(=O)(O)OP(=O)(O)OP(=O)(O)OP(=O)(O)OC[C@H]2O[C@@H](n3ccc(=O)[nH]c3=O)[C@H](O)[C@@H]2O)O[C@@H]1n1ccc(=O)[nH]c1=O,inactive,–,> 5%,46%,6.89,–
O=c1ccn([C@@H]2O[C@H](COP(=O)(O)OP(=O)(O)OP(=O)(O)OP(=O)(O)OC[C@@H]3O[C@H](n4ccc(=O)[nH]c4=O)[C@@H](O)[C@H]3O)[C@@H]3OC(Cc4ccccc4)O[C@H]32)c(=O)[nH]1 (some centres undefined),inactive,–,> 5%,–,7.03,–
O=C(Nc1ccc(F)cc1)Nc1ccn([C@@H]2O[C@H](COP(=O)(O)OP(=O)(O)OP(=O)(O)OP(=O)(O)OC[C@@H]3O[C@H](n4ccc(=O)[nH]c4=O)[C@H]4O[C@@H](Cc5ccccc5)O[C@H]43)[C@@H](O)[C@H]2O)c(=O)n1,inactive,inactive,–,–,–,–
Nc1ccn([C@@H]2O[C@H](COP(=O)(O)OP(=O)(O)OP(=O)(O)OP(=O)(O)OC[C@@H]3O[C@H](n4ccc(=O)[nH]c4=O)[C@H]4OC(Cc5ccccc5)O[C@H]43)[C@@H](O)[C@H]2O)c(=O)n1 (some centres undefined),inactive,inactive,inactive,46%,–,–
O=C(Nc1ccccc1)Nc1ncnc2c1ncn2[C@@H]1O[C@H](COP(=O)(O)OP(=O)(O)OP(=O)(O)OP(=O)(O)OC[C@@H]2O[C@H](n3cnc4c(NC(=O)Nc5ccccc5)ncnc43)[C@H]3O[C@@H](Cc4ccccc4)O[C@H]32)[C@H]2O[C@@H](Cc3ccccc3)O[C@H]21,inactive,inactive,–,–,–,–
Nc1ccn([C@@H]2O[C@H](COP(=O)(O)O)[C@H]3O[C@@H](Cc4ccccc4)O[C@H]32)c(=O)n1,inactive,inactive,inactive,–,–,inactive
Nc1ccn([C@@H]2O[C@H](COP(=O)(O)OP(=O)(O)OP(=O)(O)OP(=O)(O)OC[C@@H]3O[C@H](n4ccc(=O)[nH]c4=O)[C@H]4OC(Cc5ccccc5)O[C@H]43)[C@H]3OC(Cc4ccccc4)O[C@H]32)c(=O)n1 (some centres undefined),inactive,inactive,inactive,–,–,–
O=C(Nc1ccc(F)cc1)Nc1ccn([C@@H]2O[C@H](COP(=O)(O)OP(=O)(O)OP(=O)(O)OP(=O)(O)OC[C@@H]3O[C@H](n4ccc(=O)[nH]c4=O)[C@@H](O)[C@H]3O)[C@H]3O[C@@H](Cc4ccccc4)O[C@H]32)c(=O)n1,inactive,> 5%,–,–,–,–
O=C(Nc1ccccc1)Nc1ncnc2c1ncn2[C@@H]1O[C@H](COP(=O)(O)OP(=O)(O)O)[C@H]2O[C@@H](Cc3ccccc3)O[C@H]21,> 5%,–,> 5%,–,4.86,–
O=C(Nc1ccc(F)cc1)Nc1ccn([C@@H]2O[C@H](COP(=O)(O)OP(=O)(O)OP(=O)(O)OP(=O)(O)OC[C@@H]3O[C@H](n4ccc(=O)[nH]c4=O)[C@@H](O)[C@H]3O)[C@@H](O)[C@H]2O)c(=O)n1,> 5%,–,–,–,5.62,inactive
CCCCCCCC1O[C@@H]2[C@H](O1)[C@@H](COP(=O)(O)OP(=O)(O)OP(=O)(O)OP(=O)(O)OC[C@@H]1O[C@H](n3ccc(=O)[nH]c3=O)[C@@H](O)[C@H]1O)O[C@H]2n1ccc(=O)[nH]c1=O (some centres undefined),inactive,–,> 5%,–,6.83,–
O=C(Nc1ccc(F)cc1)Nc1ccn([C@@H]2O[C@H](COP(=O)(O)OP(=O)(O)OP(=O)(O)OP(=O)(O)OC[C@@H]3O[C@H](n4ccc(=O)[nH]c4=O)[C@H]4O[C@@H](Cc5ccccc5)O[C@H]43)[C@H]3O[C@@H](Cc4ccccc4)O[C@H]32)c(=O)n1,inactive,inactive,inactive,–,–,–
Nc1ncnc2c1ncn2[C@@H]1O[C@H](COP(=O)(O)OP(=O)(O)OP(=O)(O)OP(=O)(O)OC[C@@H]2O[C@H](n3cnc4c(N)ncnc43)[C@H]3OC(Cc4ccccc4)O[C@H]32)[C@H]2OC(Cc3ccccc3)O[C@H]21 (some centres undefined),inactive,> 5%,inactive,–,–,–
Nc1ncnc2c1ncn2[C@@H]1O[C@H](COP(=O)(O)OP(=O)(O)OP(=O)(O)OP(=O)(O)OC[C@@H]2O[C@H](n3cnc4c(N)ncnc43)[C@@H](O)[C@H]2O)[C@H]2OC(Cc3ccccc3)O[C@H]21 (some centres undefined),inactive,–,inactive,–,7.28,–
CNc1ccccc1C(=O)O[C@H]1[C@@H](O)[C@H](n2ccc(=O)[nH]c2=O)O[C@@H]1COP(=O)(O)OP(=O)(O)OP(=O)(O)OP(=O)(O)OC[C@@H]1O[C@H](n2ccc(=O)[nH]c2=O)[C@@H](OC(=O)c2ccccc2NC)[C@H]1O,inactive,–,> 5%,–,5.26,–
Nc1ncnc2c1ncn2[C@@H]1O[C@H](COP(=O)(O)OP(=O)(O)OP(=O)(O)O)[C@@H](O)[C@H]1O,–,–,–,63%,–,–
"O=C(Nc1ccc(F)cc1)Nc1ccn([C@@H]2O[C@H](COP(=O)(O)O)C(O)C2O)c(=O)n1 (single isomer, unassigned)",–,–,–,–,–,inactive
Nc1ccn([C@@H]2O[C@H](COP(=O)(O)OP(=O)(O)OP(=O)(O)OP(=O)(O)OC[C@@H]3O[C@H](n4ccc(=O)[nH]c4=O)[C@@H](O)[C@H]3O)[C@H]3OC(Cc4ccccc4)O[C@H]32)c(=O)n1 (some centres undefined),inactive,–,inactive,46%,6.26,–
CCCC1O[C@@H]2[C@@H](O1)[C@@H](COP(=O)(O)OP(=O)(O)OP(=O)(O)OP(=O)(O)OC[C@@H]1O[C@H](n3ccc(=O)[nH]c3=O)[C@H]3OC(CCC)O[C@H]31)O[C@H]2n1ccc(=O)[nH]c1=O (some centres undefined),inactive,> 5%,> 5%,60%,–,–
O=c1ccn([C@@H]2O[C@H](COP(=O)(O)OP(=O)(O)OP(=O)(O)OP(=O)(O)OC[C@@H]3O[C@H](n4ccc(=O)[nH]c4=O)[C@@H](O)[C@H]3O)[C@H]3OC(C#Cc4ccccc4)O[C@H]32)c(=O)[nH]1 (stereo in doubt; 26),inactive,–,–,–,7.17,–
Nc1ccn([C@@H]2O[C@H](COP(=O)(O)OP(=O)(O)OP(=O)(O)OP(=O)(O)OC[C@@H]3O[C@H](n4ccc(=O)[nH]c4=O)[C@@H](O)[C@H]3O)[C@@H](O)[C@H]2O)c(=O)n1,> 5%,–,> 5%,–,7.36,inactive
O=c1ccn([C@@H]2O[C@H](COP(=O)(O)OP(=O)(O)OP(=O)(O)OC[C@@H]3O[C@H](n4ccc(=O)[nH]c4=O)[C@H]4OC(Cc5ccccc5)O[C@H]43)[C@H]3OC(Cc4ccccc4)O[C@H]32)c(=O)[nH]1 (some centres undefined),inactive,inactive,inactive,–,–,–
O=C(Nc1ccc(F)cc1)Nc1ccn([C@@H]2O[C@H](COP(=O)(O)O)[C@H]3O[C@@H](Cc4ccccc4)O[C@H]32)c(=O)n1,inactive,inactive,inactive,–,–,–
O=C(O[C@@H]1[C@H](OC(=O)c2ccccc2)[C@@H](n2ccc(=O)[nH]c2=O)O[C@H]1COP(=O)(O)OP(=O)(O)OP(=O)(O)OP(=O)(O)OC[C@H]1O[C@@H](n2ccc(=O)[nH]c2=O)[C@H](OC(=O)c2ccccc2)[C@@H]1OC(=O)c1ccccc1)c1ccccc1,inactive,inactive,inactive,52%,–,–
CCCCCCCC1O[C@@H]2[C@H](O1)[C@@H](COP(=O)(O)OP(=O)(O)OP(=O)(O)OP(=O)(O)OC[C@@H]1O[C@H](n3ccc(=O)[nH]c3=O)[C@H]3OC(CCCCCCC)O[C@H]31)O[C@H]2n1ccc(=O)[nH]c1=O (some centres undefined),inactive,–,inactive,–,–,–
O=c1ccn([C@@H]2O[C@H](COP(=O)(O)OP(=O)(O)OP(=O)(O)OP(=O)(O)OC[C@@H]3O[C@H](n4ccc(=O)[nH]c4=O)[C@@H](O)[C@H]3O)[C@@H]3OC(c4ccccc4)O[C@H]32)c(=O)[nH]1 (some centres undefined),inactive,–,> 5%,–,6.72,–
O=c1ccn([C@@H]2O[C@H](COP(=O)(O)OP(=O)(O)OP(=O)(O)OP(=O)(O)OC[C@@H]3O[C@H](n4ccc(=O)[nH]c4=O)[C@@H](O)[C@H]3O)[C@H]3OC(/C=C/c4ccccc4)O[C@H]32)c(=O)[nH]1 (stereo in doubt; 24),inactive,–,–,–,6.81,–
O=c1ccn([C@@H]2O[C@H](COP(=O)(O)OP(=O)(O)OP(=O)(O)OP(=O)(O)OC[C@@H]3O[C@H](n4ccc(=O)[nH]c4=O)[C@H]4OC(c5ccccc5)O[C@H]43)[C@H]3OC(c4ccccc4)O[C@H]32)c(=O)[nH]1 (some centres undefined),inactive,–,inactive,–,5.51,–
